{"data": "Results pooled from the literature", "CYP3A4": "Cytochrome P450 3A4 (CYP3A4, Homo sapiens, UniProt P08684)", "note": "Protocols differ between the studies behind these lines."}
{"SMILES": "Cc1cccc(F)c1N1CCC(N2Cc3cn(CC(C)(F)F)nc3N(Cc3ccccc3C(F)(F)F)C2=O)CC1", "tested on": "CYP3A4", "assay": "enzyme activity, inhibitor", "system": "human, liver microsomes", "conditions": "midazolam probe", "measurement": "IC50", "result": "> 10 µM"}
{"SMILES": "O=C(Nc1ccc(O)cc1)c1ccccc1O", "tested on": "BHK-21", "assay": "cell growth or viability, MTT", "measurement": "CC50", "result": "> 1000 µM"}
{"SMILES": "COC(=O)C1CCN(C(=O)c2ccc(NCc3cnc4nc(N)nc(N)c4n3)cc2)CC1", "tested on": "CYP3A4", "assay": "enzyme activity, inhibitor, luciferase", "conditions": "10 µM", "measurement": "inhibition", "result": "-13.4%"}
{"SMILES": "CCC[C@@](N)(CO)CCc1ccc(OCCCCCC(C)C)cc1", "system": "mouse, plasma", "conditions": "oral, 10 mg/kg", "measurement": "Cmax", "result": "161 nM"}
{"SMILES": "N[C@@H](Cc1ccccc1)C(=O)N1CCC(C(=O)N[C@H](C(=O)O)c2ccccc2)CC1", "tested on": "BHK-21", "assay": "cell growth or viability, MTT", "measurement": "CC50", "result": "> 100 µM"}
{"SMILES": "CN[C@H](CC(C)C)C(=O)N[C@H]1C(=O)N[C@@H](CC(N)=O)C(=O)N[C@H]2C(=O)NC3C(=O)N[C@H](C(=O)N[C@H](C(=O)NCCC[N+](C)(C)C)c4cc(O)cc(O)c4-c4cc3ccc4O)[C@H](O)c3ccc(c(Cl)c3)Oc3cc2cc(c3OC2OC(CO)C(O)[C@H](O)[C@@H]2O[C@H]2CC(C)(NCc3ccc(-c4ccc(Cl)cc4)cc3)[C@H](O)[C@H](C)O2)Oc2ccc(cc2Cl)[C@H]1O (some centres unmarked)", "system": "mouse, plasma", "conditions": "intravenous, 50 mg/kg", "measurement": "Cmax", "result": "58900 ng/mL"}
{"SMILES": "CCCCCCCC(=O)N[C@@H](CCCCN)C(=O)N[C@@H](CCCCN)C(=O)N[C@@H](C)C(=O)N[C@@H](CC(C)C)C(=O)N[C@@H](CCCCN)C(=O)N[C@@H](CC(C)C)C(=O)N[C@@H](C)C(=O)N[C@@H](CCCCN)C(=O)N[C@@H](CCCCN)C(=O)N1CCC[C@H]1C(=O)N[C@@H](CC(C)C)C(=O)N[C@@H](CCCCN)C(=O)N[C@@H](CC(C)C)C(=O)N[C@@H](CC(C)C)C(=O)N[C@@H](CCCCN)C(N)=O", "system": "female CD-1 mouse, blood", "conditions": "intravenous, 3 mg/kg, single dose", "measurement": "Cmax", "result": "1420 ng/mL"}
{"SMILES": "Cc1nc2c([nH]1)c(=O)n(C)c(=O)n2Cc1ccco1", "tested on": "Cytochrome P450 1A2 (CYP1A2, Homo sapiens, UniProt P05177)", "assay": "enzyme activity, inhibitor", "system": "human, liver microsomes", "conditions": "40 µM", "measurement": "inhibition", "result": "71%"}
{"SMILES": "CCc1cc(/C(C)=N/OCc2ccc(C3CCCCC3)c(C(F)(F)F)c2)ccc1CN1CC(C(=O)O)C1", "tested on": "CYP3A4", "assay": "enzyme activity, inhibitor", "system": "human, liver microsomes", "conditions": "200 µM, 20 min, midazolam probe", "measurement": "inhibition", "result": "11.5%"}
{"SMILES": "C[C@]12CC[C@H](n3ccnc3)CC1=CC[C@@H]1[C@@H]2CC[C@]2(C)C(n3cnc4ccccc43)=CC[C@@H]12.Cl.Cl", "system": "male CD-1 mouse, plasma", "conditions": "oral, 10 mg/kg", "measurement": "Cmax", "result": "1510 ng/mL"}
{"SMILES": "O=C(Nc1ncc([N+](=O)[O-])s1)c1ccccc1O", "tested on": "BHK-21", "assay": "cell growth or viability, MTT", "measurement": "CC50", "result": "> 1000 µM"}
{"SMILES": "Cc1cc(C)nc(Nc2ncc(C(=O)NCCc3c(C)[nH]c4ccccc34)cn2)c1", "system": "C57BL/6 mouse, plasma", "conditions": "intraperitoneal, 22 mg/kg", "measurement": "Cmax", "result": "1150 ng/mL"}
{"SMILES": "Cc1ccccc1/C=C1/SC(=O)NC1=O", "tested on": "BHK-21", "assay": "cell growth or viability, MTT", "measurement": "CC50", "result": "> 100 µM"}
{"SMILES": "NCCc1ccccn1", "tested on": "CYP3A4", "assay": "enzyme activity, inhibitor", "measurement": "IC50", "result": "5000 µM"}
